ChEMBL document CHEMBL1154772, “Synthesis and in vitro evaluation of N-substituted maleimide derivatives as selective monoglyceride lipase inhibitors” (J Med Chem, 2009)

What was measured:
[1] = target: T1, Monoglyceride lipase (Homo sapiens, UniProt Q99685); experiment: Inhibition of human MGL
T1 sequence (Q99685 whole entry): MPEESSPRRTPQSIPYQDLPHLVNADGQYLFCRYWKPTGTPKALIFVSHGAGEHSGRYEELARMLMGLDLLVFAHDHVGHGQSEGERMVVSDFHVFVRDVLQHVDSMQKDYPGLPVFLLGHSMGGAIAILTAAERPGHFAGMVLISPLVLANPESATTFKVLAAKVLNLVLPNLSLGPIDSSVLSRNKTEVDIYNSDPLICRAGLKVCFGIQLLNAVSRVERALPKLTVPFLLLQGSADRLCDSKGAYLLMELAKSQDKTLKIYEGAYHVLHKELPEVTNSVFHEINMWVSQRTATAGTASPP
Outline: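 Purified recombinant human MGL (5 ng) in 50 mM Tris pH 8.0, 0.1% BSA with compound or DMSO vehicle. [3H]-2-OG (10 μM) hydrolysis run 10 min at 37 °C, stopped with ice-cold methanol-chloroform 1:1. Aqueous-phase radioactivity read by liquid scintillation, no-enzyme blanks subtracted.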

[2] = organism: Homo sapiens; experiment: Selectivity ratio of IC50 for human FAAH to IC50 for human MGL
Outline: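 Ratio of IC50 against human FAAH ([3H]anandamide hydrolysis) to IC50 against purified human MGL ([3H]-2-OG hydrolysis), each from three independent experiments in duplicate.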

[3] = target: T2, Monoglyceride lipase (Homo sapiens) (UniProt Q99685); experiment: Inhibition of [3H]2-OG binding to human MGL at 20 times IC50 treated for 1 hr before addition of 2-OG by liquid scintillation counting
T2 sequence (whole entry): T1 sequence (Q99685 whole entry)

## CCCCC/C=C\C/C=C\C/C=C\C/C=C\CCCC(=O)C(F)(F)F [ARACHIDONYL TRIFLUOROMETHYLKETONE]
[1]
  IC50: 6.31 µM
[2]
  Ratio IC50: 0.002
[3]
  inhibition: 26%
